For test [1], the system named is Mus musculus. The test can be described thus: Specific Incorporation (cpm/mg of melanin) of melanin after isolation from tumor after ip injection at 30 min of assay. The format is functional. Put shortly:
(§1)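 Mice (female C57Bl/6, s.c. B16 melanoma, two weeks) received 10 μCi [2-14C]TU and were euthanized at the noted times. Tumours were weighed, frozen, homogenized in 1% acetic acid–ethanol (30:70) and centrifuged. Melanosomal melanin was purified on a sucrose density gradient, dried to constant weight, and radioactivity was expressed as cpm/mg melanin.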

The subject of test [2] is Mus musculus. The test can be described thus: Absorbance at 350 nM of a solution of melanosomes […] from tumor after ip injection at 30 min of assay as a measure of pigment content of tissue. Format: functional.
Test [3] has as its system Mus musculus. The test can be described thus: Absorbance at 350 nM of a solution of melanosomes obtained by treatment in hot alkali from tumor after ip injection at 180 min of assay as a measure of pigment content of tissue. Format: functional.
Test [4] relates to Mus musculus. Put plainly: Absorbance at 350 nM of a solution of melanosomes obtained by treatment in hot alkali from tumor after ip injection at 0 min of assay as a measure of pigment content of tissue. The format is functional.
Test [5] concerns Mus musculus. Put plainly: Specific Incorporation (cpm/mg of melanin) of melanin after isolation from tumor after ip injection at 180 min of assay. The format is functional. Put shortly:
as §1

The subject of test [6] is Mus musculus. The test can be described thus: Specific Incorporation (cpm/mg of melanin) of melanin after isolation from tumor after ip injection at 90 min of assay. Format: functional. An outline of the steps:
as §1

Test [7] is filed under the species Mus musculus. The test can be described thus: HPCL quantitation of resulting degradation product, pyrrole-2,3,5-tricarboxylic acid (PTCA) content after tumor isolation at 0 min of assay. The format is functional, organism-based. An outline of the steps: (§2)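 B16 tumours were grown s.c. in female C57Bl/6 mice, which were given 10 μCi [2-14C]TU two weeks later. At each time point, melanosomes were isolated by sucrose density gradient ultracentrifugation. 4 mg was oxidized with alkaline H2O2 (1 M NaOH, 30% H2O2) for 3 h at 25 °C. PTCA was quantified by HPLC with 280 nm detection and expressed per mg.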

For test [8], the system named is Mus musculus. Put plainly: Absorbance at 350 nM of a solution of melanosomes obtained by treatment in hot alkali from tumor after ip injection at 90 min of assay as a measure of pigment content of tissue. The format is functional.
Test [9] is filed under the species Mus musculus. Put plainly: HPCL quantitation of resulting degradation product, pyrrole-2,3,5-tricarboxylic acid (PTCA) content after tumor isolation at 180 min of assay. The format is functional, organism-based. An outline of the steps:
as §2

For test [10], the species on record is Mus musculus. The test can be described thus: HPCL quantitation of resulting degradation product, pyrrole-2,3,5-tricarboxylic acid (PTCA) content after tumor isolation at 90 min of assay. The format is functional, organism-based. Put shortly:
as §2

The species entered for test [11] is Mus musculus. Put plainly: HPCL quantitation of resulting degradation product, pyrrole-2,3,5-tricarboxylic acid (PTCA) content after tumor isolation at 30 min of assay. The format is functional, organism-based. Put shortly:
as §2

Regarding `O=c1cc[nH]c(=S)[nH]1` [THIOURACIL], the Specific incorporation in the test with Mus musculus [1] is recorded as 2500 c.p.m. (mg of melanin)-1; in the test on Mus musculus [5], 2300 c.p.m. (mg of melanin)-1; with Mus musculus [6] it was 2600 c.p.m. (mg of melanin)-1. The Activity was determined as 0.032 in the test with Mus musculus [2], 0.043 in the test with Mus musculus [3], 0.071 in the test with Mus musculus [4] and 0.036 in the test on Mus musculus [8]. For the same molecule, the Concentration in the test filed under Mus musculus [7] stood at 1120 ng/mg; in the test filed under Mus musculus [9] it was 589 ng/mg; in the test filed under Mus musculus [10], 560 ng/mg; in the test filed under Mus musculus [11], 493 ng/mg.

The values above are taken from ChEMBL document CHEMBL1129737, “Mechanism of selective incorporation of the melanoma seeker 2-thiouracil into growing melanin” (1996).
